FGF22 binding: binders of recombinant human FGF22 by thermal shift; AID 651658; hit rate 1.5% among 340,000; activity (Tm shift, normalised), % at 9.99 µM; SYPRO orange fluorescence; percent of sucrose octasulfate shift, DMSO zero;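 active = mean Tm shift, scaled 0 neutral to 100 positive control, at about 1.3% or above, every replicate too, limit read from the data; inconclusive = no clear call, values can overlap the other calls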
Target sequence (Q9HCT0 whole entry, looked up): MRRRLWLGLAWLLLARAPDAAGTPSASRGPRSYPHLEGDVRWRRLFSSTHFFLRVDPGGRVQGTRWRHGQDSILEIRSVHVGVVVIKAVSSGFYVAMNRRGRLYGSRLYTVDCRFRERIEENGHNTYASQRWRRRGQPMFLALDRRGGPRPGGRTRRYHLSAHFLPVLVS
DENV2 CPE: inhibitors of DENV2 cytopathic effect; AID 651640; CPE inhibition, % at 9.99 µM; DENV2-infected cells, cytopathic effect rescue, plate reader; hit rate 1.7% among 350,000; in the data active = CPE inhibition above about 20%, passing the limit was not always enough; inconclusive = no clear call, values can overlap the other calls; tested in BHK-21 cells;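 note: 0% = median of neutral control wells and 100% = median of positive control wells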
PglD inh: blocks C. jejuni PglD acetyltransferase activity; hit rate 0.098% among 360,000; inhibition, % at 12.5 µM; purified PglD enzyme, DTNB colorimetric CoA detection; in the data active = inhibition above about 16%, passing the limit was not always enough; inconclusive = no clear call, values can overlap the other calls
C2C12 statin: suppression of simvastatin myotoxicity; hit rate 0.78% among 330,000; AID 602340; rescue of ATP level, % at 7.49 µM; C2C12 myotubes + simvastatin, ATP luminescence, 48 h; scaled: DMSO 0, geranylgeraniol control 100;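 active = mean ATP rescue above about 67%, or every replicate alone reaching that limit, limit read from the data, passing the limit was not always enough; inconclusive = no clear call, values can overlap the other calls; inactive = mean under the limit and some replicate under it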;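 note: myotubes were challenged with 10 µM simvastatin during compound exposure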
E-sel inducer: induces E-selectin expression in human endothelial cells. HUVEC E-selectin immunofluorescence imaging; normalized: neutral wells 0, TNF-alpha wells 100. activation, % at 7.58 µM. hit rate 0.37% among 260,000. AID 686992;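 active = mean E-selectin-positive cell signal at least 10% of the positive control, reached in at least 60% of replicates, without over 20% cell loss; inconclusive = no rule given, readout overlaps actives, possibly toxicity-flagged; inactive = the rest, including those meeting only one limit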
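System: HUVEC, human umbilical vein endothelial cells; quantity: 3,000 cells/well; buffer or medium: EGM-2 medium, gelatin-coated wells; dosing: single-point compound dose; detection: immunofluorescence imaging; evaluation: % PE-positive cells; benchmarks: TNF-alpha, DMSO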
Xi reactivation: reactivates the inactive X chromosome in mouse fibroblasts; XiGFP mouse fibroblasts, % GFP-positive cells imaging, 3 d; cells co-treated with 5-aza-dC sensitizer; scaled so ellipticine positive control = 100%; activation, % at 7.58 µM; hit rate 0.055% among 360,000;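 active = mean normalized replicate activation at least 10% and every replicate at or above 10%; inconclusive = only one of the two criteria met; inactive = mean below 10% and not all replicates reach 10%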;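 note: 0% = median of on-plate neutral control wells and 100% = ellipticine 6 µM median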
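Material: XiGFP fibroblasts, SV40-immortalized; Buffer or medium: DMEM containing 5-aza-dC; Compound dosing: single point; Times: 3 days compound exposure.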
The depositor's hits bear a star; ? = inconclusive; nt = no result shown. Rows were chosen to be rich in hits. Some 3.3% of all compounds tested hit in one or more screens of this group.

SMILES	FGF22 binding	DENV2 CPE	PglD inh	C2C12 statin	E-sel inducer	Xi reactivation
CC(=O)c1ccc(OCC(O)CN2CCN(CC(O)COc3ccc(C(C)=O)cc3)CC2)cc1 (stereo not given)	nt	nt	2	109*	nt	nt
Cc1cc(C)c2cc(CN(CC3CCCO3)C(=S)NCc3ccco3)c(=O)[nH]c2c1 (stereo not given)	0	-4	nt	nt	nt	0
COc1ccc(C(CNC(=O)c2ccc(N3CCCC3=O)cc2)N(C)C)cc1 (stereo not given)	nt	nt	-25	84*	nt	nt
Cc1c(N2C(=O)CSC2c2ccccc2)c(=O)n(-c2ccccc2)n1C (stereo not given)	0	11	-1	nt	2	0
COc1cccc(N=C(N)N)c1	43*	-3	1	-1	0	0
CCOC(=O)C1=C(CSc2nc(-c3ccncc3)ccc2C#N)OC(N)=C(C#N)C1c1cccnc1 (stereo not given)	nt	nt	5	-16	nt	nt
CCCC(=O)N1CCC2(CC1)CN(C(=O)CC1CC1)[C@@H](CO)c1c2c2ccc(OC)cc2n1C	0	3	nt	nt	1	0
CCN(CC)C(=O)Cn1cc(C(=O)C(=O)N2CC=C(c3ccccc3)CC2)c2ccccc21	43*	-2	nt	nt	0	0
O=c1[nH]ncc2c3ccccc3n(Cc3ccccc3)c12	nt	nt	-5	108*	nt	nt
Cc1cccc(C(C)C)c1NC(=O)CN(C)Cc1cccc(F)c1	43*	-1	nt	nt	nt	0
N#C/C(=C(/O)COC(=O)c1ccc(C#N)cc1)c1nc2ccccc2s1	44*	?	-2	5	nt	0
Cc1ccc(NS(=O)(=O)c2cccc(C(=O)NCCCn3ccnc3)c2)cc1	0	-5	nt	nt	0	0
Cc1ccc(-c2nnc(OCCN3CCOCC3)c3ccccc23)cc1	nt	nt	1	111*	nt	nt
CC(=O)OCCCNc1cc(Sc2ccc(Cl)cc2)c2nonc2c1[N+](=O)[O-]	0	1	nt	nt	-1	0
CCOc1ccc2nc(N/C(N)=N/C(=S)Nc3ccc(C)c(C)c3)nc(C)c2c1	0	108*	nt	nt	nt	0
CCCCNc1ccc2c3c(cccc13)C(=O)N(CCCC)C2=O	0	-6	nt	nt	0	123*
O=C(C1CCC1)N1CC(=O)N2[C@H](CO)[C@H](c3ccc(-c4ccccc4F)cc3)[C@@H]2C1	nt	-4	nt	nt	0	0
CO[C@H]1CN(C)C(=O)c2ccc(NC(=O)C3CC3)cc2OC[C@H](C)N(CC2CC2)C[C@H]1C	0	4	-3	-14	0	0
Cc1noc(C)c1NC(=O)Nc1cccc2c1O[C@@H](CN(C)S(=O)(=O)c1ccc(F)cc1)[C@H](C)CN([C@H](C)CO)C2=O	0	-4	-1	-3	8	0
O=C(c1cccc(F)c1)N1C[C@H]2[C@@H](c3ccccc31)[C@@H](CO)N2C(=O)c1cccc(F)c1	-1	21*	3	-5	0	0
C=CCC(O)(CCN1CCCCC1)c1ccccc1 (stereo not given)	nt	nt	-14	88*	nt	nt
C[C@@H]1CCCCO[C@H](CN(C)S(=O)(=O)c2cccs2)[C@@H](C)CN([C@@H](C)CO)C(=O)c2cc(NC(=O)c3ccccc3)ccc2O1	0	23*	5	nt	0	0
COc1ccc(/C(N)=N/OC(=O)c2ccco2)cc1	42	2	3	-20	nt	0
O=C(CSc1nc(C(F)(F)F)cc(=O)[nH]1)N1CCOCC1	0	-4	nt	nt	7	0
C[C@H](CO)N1C[C@H](C)[C@H](CN(C)Cc2cccc(F)c2)Oc2ncc(C3=CCCCC3)cc2C1=O	0	23*	nt	nt	0	0
SMILES	FGF22 binding	DENV2 CPE	PglD inh	C2C12 statin	E-sel inducer	Xi reactivation
CCc1ccc(CN2CCN(C(=O)c3ccco3)CC2)cc1	0	2	6	-1	nt	0
CCOC(=O)c1c(NC(=O)Cc2cccs2)sc(C(=O)NC2CCCC2)c1C	nt	nt	1	-108	nt	nt
O=C(c1cccc(F)c1)N1CCCCN2[C@H](C1)[C@H](c1ccc(-c3cccnc3)cc1)[C@@H]2CO	0	6	8	nt	0	0
N/C(=N\OC(=O)c1ccco1)c1ccccc1	nt	nt	-3	3	nt	nt
COc1ccc(-c2cn(CC[C@@H]3CC[C@H](NC(=O)Nc4ccc(F)cc4)[C@@H](CO)O3)nn2)cc1	nt	50*	nt	nt	0	0
Clc1ccc(Sc2oc(/C=N/n3cnnc3)cc2Br)cc1	nt	nt	5	149*	nt	nt
Cc1ccc(N/C=C2\CCCCC2=O)nc1	43*	4	1	2	0	0
COc1ccc(CNC(=O)CN(C(=O)c2csnn2)c2ccc3c(c2)OCCO3)cc1	0	-3	-5	2	0	0
C[C@H](CO)N1C[C@H](C)[C@@H](CN(C)C(=O)Nc2ccc3c(c2)OCO3)Oc2ccc(NS(=O)(=O)c3ccccc3)cc2CC1=O	nt	nt	nt	-34	0	0
Cc1onc(C(=O)N2CCC(C(N)=O)CC2)c1-c1ccccc1Cl	nt	nt	0	92*	nt	nt
CS/C(=N\S(=O)(=O)c1cccs1)Nc1cccc(Cl)c1C	0	-3	-4	-2	0	0
C[C@@H]1CN([C@H](C)CO)S(=O)(=O)c2ccc(-c3ccncc3)cc2O[C@H]1CN(C)Cc1ccc(Oc2ccccc2)cc1	0	-6	0	-96	131*	0
Cc1cccc(S(=O)(=O)N2C[C@@H]3[C@H](c4ccccc42)[C@H](CO)N3Cc2cccnc2)c1	-1	-8	-1	27	0	0
